Measured values from article PMC4971946 (Pharmacognosy Magazine, 2016).

Target: rat intestinal sucrase (Rattus norvegicus, UniProt P23739)
Assay: Assay of sucrase inhibitory activity
Assay type: biochemical
Summary of the method: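 Rat intestinal sucrase-isomaltase prepared by Dahlqvist's method. Enzyme preincubated 10 min at 37°C with test sample (25–200 µg/ml, maleate buffer pH 6.0); reaction started with 60 mM sucrose solution, stopped after 30 min with 3,5-dinitrosalicylic acid reagent, boiled 5 min, A540 read. % inhibition relative to untreated-enzyme control lacking sample; three experiments.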

Sequence of rat intestinal sucrase (P23739 whole entry): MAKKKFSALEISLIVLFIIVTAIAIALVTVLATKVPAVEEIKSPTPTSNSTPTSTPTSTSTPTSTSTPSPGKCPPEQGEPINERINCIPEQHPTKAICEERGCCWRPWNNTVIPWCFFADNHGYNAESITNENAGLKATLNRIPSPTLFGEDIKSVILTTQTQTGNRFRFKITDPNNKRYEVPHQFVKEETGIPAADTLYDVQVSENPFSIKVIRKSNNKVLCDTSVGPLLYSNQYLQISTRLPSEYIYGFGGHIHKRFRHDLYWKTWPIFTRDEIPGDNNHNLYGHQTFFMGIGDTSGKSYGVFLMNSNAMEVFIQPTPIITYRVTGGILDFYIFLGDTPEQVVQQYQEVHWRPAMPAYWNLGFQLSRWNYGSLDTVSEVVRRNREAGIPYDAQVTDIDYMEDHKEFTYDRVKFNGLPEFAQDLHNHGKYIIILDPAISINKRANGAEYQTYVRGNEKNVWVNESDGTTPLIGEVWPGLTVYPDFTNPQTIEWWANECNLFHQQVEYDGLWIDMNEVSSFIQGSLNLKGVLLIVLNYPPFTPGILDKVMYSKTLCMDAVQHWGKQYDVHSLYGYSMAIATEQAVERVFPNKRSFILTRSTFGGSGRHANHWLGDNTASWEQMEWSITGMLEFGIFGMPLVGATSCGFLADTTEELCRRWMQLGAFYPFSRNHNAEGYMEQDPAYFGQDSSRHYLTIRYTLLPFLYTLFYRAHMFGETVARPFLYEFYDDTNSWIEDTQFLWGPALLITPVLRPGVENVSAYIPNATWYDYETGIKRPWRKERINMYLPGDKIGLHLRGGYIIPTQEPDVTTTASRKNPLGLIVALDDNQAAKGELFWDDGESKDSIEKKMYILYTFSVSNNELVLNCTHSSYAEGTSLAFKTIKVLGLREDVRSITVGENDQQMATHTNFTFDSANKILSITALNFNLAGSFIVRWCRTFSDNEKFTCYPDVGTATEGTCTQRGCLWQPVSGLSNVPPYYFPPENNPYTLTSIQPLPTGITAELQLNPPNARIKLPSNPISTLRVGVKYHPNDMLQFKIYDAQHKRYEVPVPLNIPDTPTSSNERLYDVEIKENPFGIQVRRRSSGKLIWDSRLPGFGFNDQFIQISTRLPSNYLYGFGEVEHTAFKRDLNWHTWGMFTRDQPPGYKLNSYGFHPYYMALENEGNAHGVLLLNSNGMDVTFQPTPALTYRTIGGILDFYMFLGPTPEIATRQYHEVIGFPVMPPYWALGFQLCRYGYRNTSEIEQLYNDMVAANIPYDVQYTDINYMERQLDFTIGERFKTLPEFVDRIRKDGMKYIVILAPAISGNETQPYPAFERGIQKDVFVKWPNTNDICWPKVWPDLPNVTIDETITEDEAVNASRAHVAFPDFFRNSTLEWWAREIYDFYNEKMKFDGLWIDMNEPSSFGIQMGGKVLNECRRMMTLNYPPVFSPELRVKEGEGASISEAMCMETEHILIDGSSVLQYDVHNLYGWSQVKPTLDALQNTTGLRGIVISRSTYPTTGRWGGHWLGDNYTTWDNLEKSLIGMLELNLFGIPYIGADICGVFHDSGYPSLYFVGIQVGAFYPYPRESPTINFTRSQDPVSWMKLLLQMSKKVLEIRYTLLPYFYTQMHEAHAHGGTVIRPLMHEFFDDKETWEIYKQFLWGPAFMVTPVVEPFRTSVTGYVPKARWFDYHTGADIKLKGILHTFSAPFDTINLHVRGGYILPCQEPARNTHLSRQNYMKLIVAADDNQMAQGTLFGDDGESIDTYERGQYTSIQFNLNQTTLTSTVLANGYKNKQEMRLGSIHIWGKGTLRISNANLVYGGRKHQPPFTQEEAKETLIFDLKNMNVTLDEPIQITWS

sucrase inhibitory activity IC50 (rat intestinal sucrase, in vitro) [µg/mL]	IC50 [µM]	SMILES
195.62		O=C1O[C@H]2[C@H](O)[C@@H](CO)OC(O)[C@@H]2OC(=O)c2cc(O)c(O)c(O)c2-c2c1cc(O)c(O)c2O (stereo partly drawn) [Compound 2, 2,3-hexahydroxydiphenoyl-(α/β)-D-^4C1-glucopyranose]
	217	O=c1c(O[C@@H]2O[C@@H](CO)[C@H](O)[C@H]2O)c(-c2ccc(O)c(O)c2)oc2cc(O)cc(O)c12 [Compound 3, avicularin]
	148	O=C1OC[C@H]2OC(=O)c3cc(O)c(O)c(O)c3-c3c(O)c(O)c(O)c4c3C(=O)O[C@H]([C@H]3OC(=O)c5c-4c(O)c(O)c(O)c5[C@H]3O)[C@@H]2OC(=O)c2cc(O)c(O)c(O)c2-c2c1cc(O)c(O)c2O [Compound 4, castalagin]
	194	O=c1c(O[C@@H]2O[C@H](CO)[C@@H](O)[C@H](O)[C@H]2O)c(-c2ccc(O)c(O)c2)oc2cc(O)cc(O)c12 [Compound 5, quercetin-3-O-glucoside]
